The test system of data set [1] is Rattus norvegicus. In words: Inhibition of homologous Passive Cutaneous Anaphylaxis in rat, following 20 mg/kg i.p. administration. In kind it is functional. The following applies: po, in the assay text read “p.o.” for “i.p.”. An outline of the steps: (§1)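 Rat anti-DNP-As serum (raised with DNP-coupled ascaris plus killed Bordetella pertussis; titer about 1:256 by 48-h PCA) diluted 20-fold in 0.9% saline, given intradermally as 0.1 mL at three shaved-back sites of normal rats, with saline on the other side. After 48 h, 1.0 mL of 0.25% Evans blue containing 2.0 mg of antigen given iv. Read-out is % inhibition ± SD.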

The test system of data set [2] is Rattus norvegicus. In words: Inhibition of the homologous passive cutaneous anaphylaxis (PCA) in rat, administered at a dose of 50 mg/kg intraperitoneally. The data set is classed as functional. The settings on record: ip, route intraperitoneal. An outline of the steps: as §1
In data set [3] the test system is Rattus norvegicus. In words: Inhibitory activity against the homologous Passive Cutaneous Anaphylaxis (PCA) in rat, administered at a dose of 100 mg/kg intraperitoneally. The data set is classed as functional. The following applies: ip, route intraperitoneal. An outline of the steps:
as §1

Data set [4] can be described thus: Lethal dose (LD50) determined in male ddY mice. In kind it is toxicity. The following applies: mouse, in vivo. An outline of the steps: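 Acute toxicity by the up-down method, five animals per determination, with LD50 reported in mg/kg.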
In data set [5] the test system is Rattus norvegicus. In words: Inhibitory activity against the homologous Passive Cutaneous Anaphylaxis (PCA) in rat, administered at a dose of 50 mg/kg perorally. In kind it is functional. The settings on record: route oral. The procedure, abridged: as §1
In data set [6] the test system is Rattus norvegicus. In words: Inhibitory activity against the homologous Passive Cutaneous Anaphylaxis (PCA) in rat, administered at a dose of 20 mg/kg perorally. In kind it is functional. The settings on record: route oral. An outline of the steps:
as §1

`CCOCC(COc1cccc(NC(=O)CC[S+](C)C)c1)OC(C)=O` (centres undefined): the inhibition in vivo at 20 mg/kg with Rattus norvegicus [1] came out at 18.2%. Moreover, the inhibition in vivo at 50 mg/kg with Rattus norvegicus [2] was found to be 17.7%.
Consider `C[S+](C)CCC(=O)Nc1ccccc1`, for which the inhibition in vivo at 100 mg/kg with Rattus norvegicus [3] is 27.1%. In the data set on Rattus norvegicus [2], the inhibition in vivo at 50 mg/kg is -8.3%.
For `CCOCC(O)COc1ccc(NC(=O)CC[S+](C)C)cc1` (centres undefined) [SUPLATAST TOSILATE], the inhibition in vivo at 20 mg/kg in the data set on Rattus norvegicus [1] worked out at 28.9%. Moreover, the inhibition in vivo at 50 mg/kg in the data set on Rattus norvegicus [2] was 35.5%.
For `COCC(COc1ccc(NC(=O)CC[S+](C)C)cc1)OC` (centres undefined) the same measures were 17.9% and 10.5%.
The compound `C[S+](C)CCC(=O)Nc1ccc(OCC(O)CO)cc1.Cc1ccc(S(=O)(=O)[O-])cc1` (centres undefined) had an LD50 in data set [4] of 1040 mg/kg. Moreover, the results for the inhibition in vivo at 20 mg/kg with Rattus norvegicus [1] and in the data set with Rattus norvegicus [6] were 38.7% and 1.4%, respectively. The inhibition in vivo at 50 mg/kg in the data set with Rattus norvegicus [5] amounted to 18.6%; with Rattus norvegicus [2], 34.9%.
Consider `C[S+](C)CCC(N)=O`, for which the inhibition in vivo at 100 mg/kg with Rattus norvegicus [3] was 13.7%. In addition, the inhibition in vivo at 50 mg/kg with Rattus norvegicus [2] came out at 2.4%.
`COc1ccc(NC(=O)CC[S+](C)C)cc1`: the inhibition in vivo at 20 mg/kg with Rattus norvegicus [1] is -4.4%. In the data set with Rattus norvegicus [2], the inhibition in vivo at 50 mg/kg is 17.4%.
With `C[S+](C)CCC(=O)Nc1ccc(O)cc1`, in the data set with Rattus norvegicus [1], the inhibition in vivo at 20 mg/kg was 21.9%. Also, the inhibition in vivo at 50 mg/kg in the data set with Rattus norvegicus [2] amounted to 9.7%.
For the compound `CCOCC(COc1ccc(NC(=O)CC[S+](C)C)cc1)OC(C)=O` (centres undefined), in the data set with Rattus norvegicus [1], the inhibition in vivo at 20 mg/kg is 35.1%. For the same compound, in the data set with Rattus norvegicus [2], the inhibition in vivo at 50 mg/kg was determined as 30.2%.
Compound `CC(O)COc1ccc(NC(=O)CC[S+](C)C)cc1.Cc1ccc(S(=O)(=O)[O-])cc1` (centres undefined) had an LD50 in data set [4] of 495 mg/kg.
Take `C[S+](C)CCC(=O)Nc1ccc(F)cc1`: the inhibition in vivo at 20 mg/kg in the data set on Rattus norvegicus [1] is 4%. In addition, the inhibition in vivo at 50 mg/kg in the data set with Rattus norvegicus [2] worked out at 1.2%.
For `C[S+](C)CCC(=O)Nc1ccc(CC(=O)O)cc1` the same measures were 14.9% and 25.5%.
On to `C[S+](C)CCC(=O)Nc1ccc(OCCCO)cc1.Cc1ccc(S(=O)(=O)[O-])cc1`, for which the LD50 in data set [4] is 324 mg/kg.
In the case of `COCC(O)COc1ccc(NC(=O)CC[S+](C)C)cc1` (centres undefined), the inhibition in vivo at 20 mg/kg in the data set with Rattus norvegicus [1] was 17.7%. For the same compound, the inhibition in vivo at 50 mg/kg with Rattus norvegicus [2] is 24.8%.
For the compound `Cc1ccc(NC(=O)CC[S+](C)C)cc1`, in the data set on Rattus norvegicus [1], the inhibition in vivo at 20 mg/kg was 18.9%. In addition, the inhibition in vivo at 50 mg/kg in the data set on Rattus norvegicus [2] was 22%.
Take `C[S+](C)CCC(=O)Nc1ccc(C(F)(F)F)cc1`: the inhibition in vivo at 20 mg/kg in the data set on Rattus norvegicus [1] is -7.8%. In addition, the inhibition in vivo at 50 mg/kg in the data set with Rattus norvegicus [2] is -10.3%.
For `CC(=O)c1ccc(NC(=O)CC[S+](C)C)cc1`, the inhibition in vivo at 20 mg/kg in the data set with Rattus norvegicus [1] was 9%. Moreover, the inhibition in vivo at 50 mg/kg in the data set on Rattus norvegicus [2] came to 25.1%.
For the compound `CCOCC(COc1ccc(NC(=O)CC[S+](C)C)cc1)OCC` (centres undefined), the inhibition in vivo at 20 mg/kg in the data set with Rattus norvegicus [1] was 0.1%. The inhibition in vivo at 50 mg/kg in the data set on Rattus norvegicus [2] came out at 5.1%.
`CCOCC(COc1ccccc1NC(=O)CC[S+](C)C)OC(C)=O` (centres undefined): the inhibition in vivo at 20 mg/kg in the data set with Rattus norvegicus [1] was -2%. Also, the inhibition in vivo at 50 mg/kg in the data set with Rattus norvegicus [2] was 20%.
In the case of `C[S+](C)CCC(=O)Nc1ccc(OCC(O)COC2CCCCC2)cc1` (centres undefined), the inhibition in vivo at 20 mg/kg in the data set with Rattus norvegicus [1] was 10.2%. For the same compound, the inhibition in vivo at 50 mg/kg in the data set with Rattus norvegicus [2] is -7.4%.
For `CCCOc1ccc(NC(=O)CC[S+](C)C)cc1.Cc1ccc(S(=O)(=O)[O-])cc1`, in data set [4], the LD50 turned out to be 97 mg/kg. In addition, the inhibition in vivo at 20 mg/kg in the data set on Rattus norvegicus [1] was 13.8%. In the data set on Rattus norvegicus [2], the inhibition in vivo at 50 mg/kg worked out at 29.8%.
In the case of `CCCCOCC(O)COc1ccc(NC(=O)CC[S+](C)C)cc1` (centres undefined), the inhibition in vivo at 20 mg/kg in the data set with Rattus norvegicus [1] is 7.9%. Moreover, the inhibition in vivo at 50 mg/kg in the data set on Rattus norvegicus [2] was found to be 4.4%.
Consider `CCCOCC(O)COc1ccc(NC(=O)CC[S+](C)C)cc1` (centres undefined), for which the inhibition in vivo at 20 mg/kg in the data set with Rattus norvegicus [1] is 16.3%. Besides, the inhibition in vivo at 50 mg/kg with Rattus norvegicus [2] was determined as 13.8%.
As for `C[S+](C)CCC(=O)Nc1ccc(OCC(O)COc2ccccc2)cc1` (centres undefined), in the data set with Rattus norvegicus [1], the inhibition in vivo at 20 mg/kg was 14.4%. Further, the inhibition in vivo at 50 mg/kg with Rattus norvegicus [2] was 4.6%.
Taken in the same sequence, the figures for `C[S+](C)CCC(=O)Nc1ccc(Cl)cc1` were -0.2% and 0.3%.
On to `C[S+](C)CCC(=O)NC1CCCCC1`, for which the inhibition in vivo at 100 mg/kg in the data set on Rattus norvegicus [3] was found to be 17%. For the same compound, the inhibition in vivo at 50 mg/kg in the data set with Rattus norvegicus [2] came out at 9%.

In general, inhibition in vivo refers to the drop in the measured response relative to a control, in per cent. The LD50 is the dose at which mortality reaches 50%.

Source of the values: ChEMBL document CHEMBL1131070, “Synthesis and antiallergic activity of dimethyl-2-(phenylcarbamoyl)ethylsulfonium p-toluenesulfonate derivatives” (J Med Chem, 1998).
